Results taken from ChEMBL document CHEMBL3102849, “A heat shock protein 90 inhibitor that modulates the immunophilins and regulates hormone receptors without inducing the heat shock response” (Bioorg Med Chem Lett, 2014).
Active and inactive are the calls of the source. No cut-off for these calls is given here. Residues, ends and D or L forms follow the SMILES beside them.

How the values were obtained:
[1] = biological target: T1, Heat shock protein HSP 90 (Oryctolagus cuniculus) (UniProt P11500); assay: Inhibition of Hsp90 in rabbit reticulocyte lysate at 50 uM measured at 30 mins by bright glo luciferase refolding assay relative to control
T1 sequence (whole entry): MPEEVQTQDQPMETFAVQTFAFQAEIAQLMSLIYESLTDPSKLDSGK
In short: (§1)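 Heat-denatured firefly luciferase incubated in rabbit reticulocyte lysate, the complete lysate system; compound at 50μM; refolding followed over time by luciferase activity relative to control; n=3, mean±SEM.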

[2] = biological target: Heat shock protein HSP 90-beta (Homo sapiens) (UniProt P08238); assay: Inhibition of Hsp90 (unknown origin) at 50 uM preincubated for 1 hr followed by denatured luciferase addition measured at 120 mins by bright glo luciferase refolding assay in presence of Hsp70/Hsp40/HOP relative to control
Heat shock protein HSP 90-beta (Homo sapiens), sequence (P08238 whole entry): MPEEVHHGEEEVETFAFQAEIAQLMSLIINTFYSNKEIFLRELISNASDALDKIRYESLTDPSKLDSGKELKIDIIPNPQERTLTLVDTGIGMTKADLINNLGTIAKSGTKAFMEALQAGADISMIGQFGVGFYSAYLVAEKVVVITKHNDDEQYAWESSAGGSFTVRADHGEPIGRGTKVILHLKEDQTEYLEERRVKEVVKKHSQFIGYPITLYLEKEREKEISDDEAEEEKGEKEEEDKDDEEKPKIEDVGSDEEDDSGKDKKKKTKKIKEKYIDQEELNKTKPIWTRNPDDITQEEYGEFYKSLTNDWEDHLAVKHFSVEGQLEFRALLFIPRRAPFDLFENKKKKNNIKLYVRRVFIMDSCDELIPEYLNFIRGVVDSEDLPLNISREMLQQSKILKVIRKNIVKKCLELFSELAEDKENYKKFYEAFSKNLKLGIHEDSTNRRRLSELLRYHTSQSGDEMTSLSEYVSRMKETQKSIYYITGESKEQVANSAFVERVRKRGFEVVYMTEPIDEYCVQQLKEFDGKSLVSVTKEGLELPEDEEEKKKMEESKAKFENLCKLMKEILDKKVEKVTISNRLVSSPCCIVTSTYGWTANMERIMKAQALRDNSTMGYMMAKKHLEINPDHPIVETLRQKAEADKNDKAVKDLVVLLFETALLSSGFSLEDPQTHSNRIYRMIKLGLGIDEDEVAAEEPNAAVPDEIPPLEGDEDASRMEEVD
In short: (§2)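 Pure-protein refolding: heat-denatured firefly luciferase incubated with 0.5μM hsp90, 1μM hsp70, 0.2μM hsp40 and 0.1μM HOP; compound at 50μM; luciferase activity followed over time, expressed versus control; n=3, mean±SEM.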

[3] = biological target: T1, Heat shock protein HSP 90 (Oryctolagus cuniculus); assay: Inhibition of Hsp90 in rabbit reticulocyte lysate at 50 uM measured at 75 mins by bright glo luciferase refolding assay relative to control; in short: as §1
[4] = biological target: Heat shock protein HSP 90-beta (Homo sapiens) (UniProt P08238); assay: Inhibition of Hsp90 in human HeLa cells assessed as downregulation of HSF1 protein expression at 5 uM to 50 uM after 30 hours by Western blotting analysis relative to DMSO-treated control; assay type: cell-based
In short: (§3)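 HeLa cervical carcinoma cells treated at 5μM and 50μM; cell lysates probed for the heat shock response proteins hsp70, hsp90 and HSF1 by western blot, compared with DMSO.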

[5] = biological target: T1, Heat shock protein HSP 90 (Oryctolagus cuniculus); assay: Inhibition of Hsp90 in rabbit reticulocyte lysate at 50 uM measured at 15 mins by bright glo luciferase refolding assay relative to control; in short: as §1
[6] = biological target: T1, Heat shock protein HSP 90 (Oryctolagus cuniculus); assay: Inhibition of Hsp90 in rabbit reticulocyte lysate at 50 uM measured at 90 mins by bright glo luciferase refolding assay relative to control; in short: as §1
[7] = biological target: Heat shock protein HSP 90-beta (Homo sapiens) (UniProt P08238); assay: Inhibition of Hsp90 in human HeLa cells assessed as change in Hsp70 protein expression at 5 uM to 50 uM after 30 hours by Western blotting analysis; assay type: cell-based; in short: as §3
[8] = biological target: Heat shock protein HSP 90-beta (Homo sapiens) (UniProt P08238); assay: Inhibition of Hsp90 in human HeLa cells assessed as downregulation of Hsp90 protein expression at 5 uM to 50 uM after 30 hours by Western blotting analysis relative to DMSO-treated control; assay type: cell-based; in short: as §3
[9] = biological target: Heat shock protein HSP 90-beta (Homo sapiens) (UniProt P08238); assay: Binding affinity to human Hsp90 assessed as inhibition of interaction with His/GST-tagged recombinant co-chaperone Cyp40 at 10 uM preincubated for 1 hr followed by co-chaperone addition measured after 1 hr by Western blotting analysis
In short: (§4)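 Purified native hsp90 combined with purified TPR co-chaperone (FKBP51, FKBP52, HOP, Unc45, CHIP, Cyp40 or TOM70), with increasing compound, 0–10 μM; hsp90–co-chaperone binding measured across the range.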

[10] = biological target: Heat shock protein HSP 90-beta (Homo sapiens) (UniProt P08238); assay: Inhibition of Hsp90 (unknown origin) at 50 uM preincubated for 1 hr followed by denatured luciferase addition measured at 15 mins by bright glo luciferase refolding assay in presence of Hsp70/Hsp40/HOP relative to control; in short: as §2
[11] = biological target: Heat shock protein HSP 90-beta (Homo sapiens) (UniProt P08238); assay: Binding affinity to human Hsp90 assessed as inhibition of interaction with His/GST-tagged recombinant co-chaperone TOM70 at 10 uM preincubated for 1 hr followed by co-chaperone addition measured after 1 hr by Western blotting analysis; in short: as §4
[12] = biological target: Heat shock protein HSP 90-beta (Homo sapiens) (UniProt P08238); assay: Inhibition of Hsp90 in human HeLa cells assessed as downregulation of FKBP52 protein level at 50 uM after 30 hours by Western blotting analysis; assay type: cell-based
In short: (§5)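 HeLa cells treated at 5μM and 50μM; lysates western blotted for FKBP51, FKBP52 and glucocorticoid receptor; bands normalized to GAPDH and compared with DMSO control; n≥3, mean±SEM.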

[13] = biological target: Heat shock protein HSP 90-beta (Homo sapiens) (UniProt P08238); assay: Inhibition of Hsp90 (unknown origin) at 50 uM preincubated for 1 hr followed by denatured luciferase addition measured at 60 mins by bright glo luciferase refolding assay in presence of Hsp70/Hsp40/HOP relative to control; in short: as §2
[14] = biological target: Heat shock protein HSP 90-beta (Homo sapiens) (UniProt P08238); assay: Inhibition of Hsp90 (unknown origin) at 50 uM preincubated for 1 hr followed by denatured luciferase addition measured at 30 mins by bright glo luciferase refolding assay in presence of Hsp70/Hsp40/HOP relative to control; in short: as §2
[15] = biological target: T1, Heat shock protein HSP 90 (Oryctolagus cuniculus); assay: Inhibition of Hsp90 in rabbit reticulocyte lysate at 50 uM measured at 60 mins by bright glo luciferase refolding assay relative to control; in short: as §1
[16] = biological target: Heat shock protein HSP 90-beta (Homo sapiens) (UniProt P08238); assay: Inhibition of Hsp90 (unknown origin) at 50 uM preincubated for 1 hr followed by denatured luciferase addition measured at 90 mins by bright glo luciferase refolding assay in presence of Hsp70/Hsp40/HOP relative to control; in short: as §2
[17] = biological target: Heat shock protein HSP 90-beta (Homo sapiens) (UniProt P08238); assay: Inhibition of Hsp90 in human HeLa cells assessed as change in FKBP51 protein level at 50 uM after 30 hours by Western blotting analysis; assay type: cell-based; in short: as §5
[18] = biological target: T1, Heat shock protein HSP 90 (Oryctolagus cuniculus); assay: Inhibition of Hsp90 in rabbit reticulocyte lysate at 50 uM measured at 45 mins by bright glo luciferase refolding assay relative to control; in short: as §1
[19] = biological target: Heat shock protein HSP 90-beta (Homo sapiens) (UniProt P08238); assay: Inhibition of Hsp90 (unknown origin) at 50 uM preincubated for 1 hr followed by denatured luciferase addition measured at 45 mins by bright glo luciferase refolding assay in presence of Hsp70/Hsp40/HOP relative to control; in short: as §2
[20] = biological target: Heat shock protein HSP 90-beta (Homo sapiens) (UniProt P08238); assay: Inhibition of Hsp90 (unknown origin) at 50 uM preincubated for 1 hr followed by denatured luciferase addition measured at 75 mins by bright glo luciferase refolding assay in presence of Hsp70/Hsp40/HOP relative to control; in short: as §2
[21] = biological target: Heat shock protein HSP 90-beta (Homo sapiens) (UniProt P08238); assay: Binding affinity to human Hsp90 assessed as inhibition of interaction with His/GST-tagged recombinant co-chaperone CHIP at 10 uM preincubated for 1 hr followed by co-chaperone addition measured after 1 hr by Western blotting analysis; in short: as §4
[22] = biological target: Heat shock protein HSP 90-beta (Homo sapiens) (UniProt P08238); assay: Inhibition of Hsp90 (unknown origin) at 50 uM preincubated for 1 hr followed by denatured luciferase addition measured at 105 mins by bright glo luciferase refolding assay in presence of Hsp70/Hsp40/HOP relative to control; in short: as §2
[23] = biological target: Heat shock protein HSP 90-beta (Homo sapiens) (UniProt P08238); assay: Binding affinity to human Hsp90 assessed as inhibition of interaction with His/GST-tagged recombinant co-chaperone Unc45 up to 10 uM preincubated for 1 hr followed by co-chaperone addition measured after 1 hr by Western blotting analysis
In short: (§6)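 In vitro binding assay: pure native hsp90 combined with individual purified TPR co-chaperones (Unc45, CHIP, TOM70, Cyp40, FKBP51, FKBP52), with compound added in increasing amounts up to 5 or 10 μM. Co-chaperone–hsp90 association was scored against the compound-free condition.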

[24] = biological target: Heat shock protein HSP 90-beta (Homo sapiens) (UniProt P08238); assay: Inhibition of Hsp90 in human HeLa cells assessed as downregulation of FKBP52 protein level at 40 uM after 30 hours by Western blotting analysis in presence of proteasome inhibitor MG-132; assay type: cell-based
[25] = biological target: Heat shock protein HSP 90-beta (Homo sapiens) (UniProt P08238); assay: Binding affinity to human Hsp90 assessed as inhibition of interaction with His/GST-tagged recombinant co-chaperone FKBP51 up to 10 uM preincubated for 1 hr followed by co-chaperone addition measured after 1 hr by Western blotting analysis; in short: as §6
[26] = biological target: Heat shock protein HSP 90-beta (Homo sapiens) (UniProt P08238); assay: Binding affinity to human Hsp90 assessed as inhibition of interaction with His/GST-tagged recombinant co-chaperone CHIP up to 10 uM preincubated for 1 hr followed by co-chaperone addition measured after 1 hr by Western blotting analysis; in short: as §6
[27] = biological target: Heat shock protein HSP 90-beta (Homo sapiens) (UniProt P08238); assay: Binding affinity to human Hsp90 assessed as inhibition of interaction with His/GST-tagged recombinant co-chaperone CYP40 up to 10 uM preincubated for 1 hr followed by co-chaperone addition measured after 1 hr by Western blotting analysis; in short: as §6
[28] = biological target: Heat shock protein HSP 90-beta (Homo sapiens) (UniProt P08238); assay: Inhibition of Hsp90 in human HeLa cells assessed as downregulation of glucocorticoid receptor protein level at 40 uM after 30 hours by Western blotting analysis in presence of proteasome inhibitor MG-132; assay type: cell-based
[29] = biological target: Heat shock protein HSP 90-beta (Homo sapiens) (UniProt P08238); assay: Inhibition of Hsp90 (unknown origin) at 50 uM preincubated for 1 hr followed by denatured luciferase addition measured after 2 hrs by bright glo luciferase refolding assay in presence of Hsp70/Hsp40/HOP relative to control
In short: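 Purified refolding system: heat-denatured firefly luciferase incubated with 0.5 μM hsp90, 1 μM hsp70, 0.2 μM hsp40 and 0.1 μM HOP plus test agent (1 μM or 50 μM). Luciferase activity was followed over time up to 2 h and expressed relative to control. n=3, mean±SEM.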

[30] = biological target: Heat shock protein HSP 90-beta (Homo sapiens) (UniProt P08238); assay: Inhibition of Hsp90 in human HeLa cells assessed as downregulation of FKBP51 protein level at 40 uM after 30 hours by Western blotting analysis in presence of proteasome inhibitor MG-132; assay type: cell-based
[31] = biological target: Heat shock protein HSP 90-beta (Homo sapiens) (UniProt P08238); assay: Inhibition of human Hsp90 assessed as disruption of interaction with recombinant p23 up to 10 uM by Western blotting analysis
[32] = biological target: Heat shock protein HSP 90-beta (Homo sapiens) (UniProt P08238); assay: Binding affinity to human Hsp90 assessed as inhibition of interaction with His/GST-tagged recombinant co-chaperone TOM70 up to 10 uM preincubated for 1 hr followed by co-chaperone addition measured after 1 hr by Western blotting analysis; in short: as §6

SMILES	RLU [1]	RLU [2]	RLU [3]	inhibition [4] [%]	RLU [5]	RLU [6]	inhibition [7]	inhibition [8] [%]	RLU [10]	RLU [13]	RLU [14]	RLU [15]	RLU [16]	RLU [18]	RLU [19]	RLU [20]	RLU [22]	further results
CO[C@H]1[C@H](OC(=O)c2ccc(C)[nH]2)[C@H](O)[C@@H](Oc2ccc3c(O)c(NC(=O)c4c[nH]c(C(=O)Nc5c(O)c6ccc(O[C@H]7OC(C)(C)[C@@H](OC)[C@H](OC(=O)c8ccc(C)[nH]8)[C@@H]7O)c(C)c6oc5=O)c4C)c(=O)oc3c2C)OC1(C)C	10600	417	22000	50	4670	25400	Active	50	519	497	565	19200	520	15500	498	540	467	inhibition [9]: Active; inhibition [11]: Active; inhibition [12]: Active; inhibition [17]: Active; inhibition [21]: Active
CC(C)C[C@@H]1NC(=O)[C@H](C(C)C)N(C)C(=O)[C@@H](CC(C)C)NC(=O)[C@@H](Cc2ccccc2)NC(=O)[C@@H]([C@H](OCc2ccccc2)c2ccccc2)NC1=O (HELM PEPTIDE1{[O=C([C@H](N[*:1])[C@H](OCc1ccccc1)c1ccccc1)[*:2]].[dF].[dL].[meV].L}$PEPTIDE1,PEPTIDE1,1:R1-5:R2$$$V2.0)	10800	9190	25300	50	5240	29600	Active	50	3800	6340	4360	21800	8670	16800	5700	7810	8800	inhibition [23]: Active; inhibition [24]: Active; inhibition [25]: Active; inhibition [26]: Active; inhibition [27]: Active; inhibition [28]: Active; inhibition [29]: 55%; inhibition [30]: Active; inhibition [31]: Active; inhibition [32]: Active
